# From ChEMBL document CHEMBL3232844, “Synthesis and structure activity relationships of schweinfurthin indoles” (2014)
# Experiments:
# Format in all cases: functional
# CCRF-CEM = assay: Cytotoxicity against human CCRF-CEM cells
# HL-60(TB) = assay: Cytotoxicity against human HL-60(TB) cells
# Summary of the method: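 Tested within the NCI 60-cell-line screen, with GI50 as the read-out. Values are the average of two independent experiments. The lowest concentration tested was 10 nM.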
# K562 = assay: Cytotoxicity against human K562 cells
# Summary of the method: (§1)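 Tested in a 60-cell-line human tumor panel screen; the read-out is growth inhibition, reported as GI50 for each cell line.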
# MOLT-4 = assay: Cytotoxicity against human MOLT4 cells; summary of the method: as §1
# A549 = assay: Cytotoxicity against human A549 cells; summary of the method: as §1
# [1] = Cytotoxicity against human EKVX cells; summary of the method: as §1
# NCI-H226 = assay: Cytotoxicity against human NCI-H226 cells; summary of the method: as §1
# NCI-H23 = assay: Cytotoxicity against human NCI-H23 cells; summary of the method: as §1
# COLO 205 = assay: Cytotoxicity against human COLO205 cells; summary of the method: as §1
# HCT-116 = assay: Cytotoxicity against human HCT116 cells; summary of the method: as §1
# [2] = Cytotoxicity against human HCT15 cells; summary of the method: as §1
# HT-29 = assay: Cytotoxicity against human HT-29 cells; summary of the method: as §1
# SF-295 = assay: Cytotoxicity against human SF295 cells; summary of the method: as §1
# SF-539 = assay: Cytotoxicity against human SF539 cells; summary of the method: as §1
# SNB-75 = assay: Cytotoxicity against human SNB75 cells
# Summary of the method: (§2)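 Cell line run as part of the 60-cell-line screening panel; growth inhibition was reported as a GI50 for each line.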
# U-251 = assay: Cytotoxicity against human U251 cells; summary of the method: as §2
# LOX IMVI = assay: Cytotoxicity against human LOXIMVI cells; summary of the method: as §1
# M14 = assay: Cytotoxicity against human M14 cells; summary of the method: as §1
# MDA-MB-435 = assay: Cytotoxicity against human MDA-MB-435 cells; summary of the method: as §1
# NCI-H322M = assay: Cytotoxicity against human NCI-H322M cells; summary of the method: as §1
# NCI-H460 = assay: Cytotoxicity against human NCI-H460 cells; summary of the method: as §1
# SK-MEL-2 = assay: Cytotoxicity against human SK-MEL-2 cells; summary of the method: as §1
# SK-MEL-5 = assay: Cytotoxicity against human SK-MEL-5 cells; summary of the method: as §1
# [3] = Cytotoxicity against human UACC257 cells; summary of the method: as §2
# [4] = Cytotoxicity against human UACC62 cells; summary of the method: as §2
# IGROV-1 = assay: Cytotoxicity against human IGROV1 cells; summary of the method: as §1
# [5] = Cytotoxicity against human OVCAR3 cells; summary of the method: as §1
# [6] = Cytotoxicity against human OVCAR4 cells; summary of the method: as §1
# [7] = Cytotoxicity against human NCI-ADR-RES cells; summary of the method: as §1
# SK-OV-3 = assay: Cytotoxicity against human SKOV3 cells; summary of the method: as §1
# 786-0 = assay: Cytotoxicity against human 786-0 cells; summary of the method: as §1
# A498 = assay: Cytotoxicity against human A498 cells; summary of the method: as §1
# ACHN = assay: Cytotoxicity against human ACHN cells; summary of the method: as §1
# CAKI-1 = assay: Cytotoxicity against human Caki1 cells; summary of the method: as §1
# RXF 393 = assay: Cytotoxicity against human RXF393 cells; summary of the method: as §1
# SN12C = assay: Cytotoxicity against human SN12C cells; summary of the method: as §1
# [8] = Cytotoxicity against human UO31 cells; summary of the method: as §2
# PC-3 = assay: Cytotoxicity against human PC3 cells; summary of the method: as §1
# MCF7 = assay: Cytotoxicity against human MCF7 cells; summary of the method: as §1
# MDA-MB-231 = assay: Cytotoxicity against human MDA-MB-231 cells; summary of the method: as §1
# BT-549 = assay: Cytotoxicity against human BT549 cells; summary of the method: as §1
# T47D = assay: Cytotoxicity against human T47D cells; summary of the method: as §2
# MDA-MB-468 = assay: Cytotoxicity against human MDA-MB-468 cells; summary of the method: as §1
# [9] = read-out: pLC50 (the source's name) (converted)
smiles,measurement,setting,value
COc1cc(/C=C/c2cc(O)c3c(c2)C[C@@H]2C(C)(C)[C@H](O)CC[C@@]2(C)O3)cc2[nH]cc(CC=C(C)C)c12,GI50,CCRF-CEM,0.0871 µM
same,CC50,CCRF-CEM; [9],> 100 µM
same,TGI,CCRF-CEM; read-out: pTGI (converted),14.8 µM
same,GI50,HL-60(TB),0.0646 µM
same,CC50,HL-60(TB); [9],79.4 µM
same,TGI,HL-60(TB); read-out: pTGI (converted),18.2 µM
same,GI50,K562,0.138 µM
same,CC50,K562; [9],> 100 µM
same,TGI,K562; read-out: pTGI (converted),9.77 µM
same,GI50,MOLT-4,0.105 µM
same,CC50,MOLT-4; [9],> 100 µM
same,TGI,MOLT-4; read-out: pTGI (converted),2.57 µM
same,GI50,A549,2.4 µM
same,CC50,A549; [9],67.6 µM
same,TGI,A549; read-out: pTGI (converted),38.9 µM
same,GI50,[1],3.89 µM
same,CC50,[1]; [9],81.3 µM
same,TGI,[1]; read-out: pTGI (converted),39.8 µM
same,GI50,NCI-H226,8.32 µM
same,CC50,NCI-H226; [9],72.4 µM
same,TGI,NCI-H226; read-out: pTGI (converted),33.1 µM
same,GI50,NCI-H23,1.55 µM
same,CC50,NCI-H23; [9],66.1 µM
same,TGI,NCI-H23; read-out: pTGI (converted),26.9 µM
same,GI50,COLO 205,4.17 µM
same,CC50,COLO 205; [9],21.4 µM
same,TGI,COLO 205; read-out: pTGI (converted),9.33 µM
same,GI50,HCT-116,0.339 µM
same,CC50,HCT-116; [9],64.6 µM
same,TGI,HCT-116; read-out: pTGI (converted),36.3 µM
same,GI50,[2]; HCT-15,0.209 µM
same,CC50,"[2]; HCT-15, read-out: pLC50 (the source's name) (converted)",36.3 µM
same,TGI,"[2]; HCT-15, read-out: pTGI (converted)",4.9 µM
same,GI50,HT-29,0.832 µM
same,CC50,HT-29; [9],21.4 µM
same,TGI,HT-29; read-out: pTGI (converted),5.37 µM
same,GI50,SF-295; read-out: GI50,< 0.023 µM
same,GI50,SF-295; read-out: pGI50 (converted),0.0234 µM
same,CC50,SF-295; [9],6.46 µM
same,TGI,SF-295; read-out: pTGI (converted),0.115 µM
same,GI50,SF-539,0.01 µM
same,CC50,SF-539; [9],24.5 µM
same,TGI,SF-539; read-out: pTGI (converted),4.47 µM
same,GI50,SNB-75,0.01 µM
same,CC50,SNB-75; [9],64.6 µM
same,TGI,SNB-75; read-out: pTGI (converted),10.5 µM
same,GI50,U-251,0.01 µM
same,CC50,U-251; [9],60.3 µM
same,TGI,U-251; read-out: pTGI (converted),32.4 µM
same,GI50,LOX IMVI,0.282 µM
same,CC50,LOX IMVI; [9],30.9 µM
same,TGI,LOX IMVI; read-out: pTGI (converted),6.61 µM
same,GI50,M14,0.537 µM
same,CC50,M14; [9],64.6 µM
same,TGI,M14; read-out: pTGI (converted),32.4 µM
same,GI50,MDA-MB-435,0.437 µM
same,CC50,MDA-MB-435; [9],95.5 µM
same,TGI,MDA-MB-435; read-out: pTGI (converted),38 µM
same,GI50,NCI-H322M,18.2 µM
same,CC50,NCI-H322M; [9],77.6 µM
same,TGI,NCI-H322M; read-out: pTGI (converted),49 µM
same,GI50,NCI-H460,0.209 µM
same,CC50,NCI-H460; [9],66.1 µM
same,TGI,NCI-H460; read-out: pTGI (converted),26.9 µM
same,GI50,SK-MEL-2,0.105 µM
same,CC50,SK-MEL-2; [9],50.1 µM
same,TGI,SK-MEL-2; read-out: pTGI (converted),5.25 µM
same,GI50,SK-MEL-5,1.23 µM
same,CC50,SK-MEL-5; [9],7.08 µM
same,TGI,SK-MEL-5; read-out: pTGI (converted),2.14 µM
same,GI50,[3]; UACC-257,14.5 µM
same,CC50,"[3]; UACC-257, read-out: pLC50 (the source's name) (converted)",77.6 µM
same,TGI,"[3]; UACC-257, read-out: pTGI (converted)",49 µM
same,GI50,[4]; UACC-62,0.1 µM
same,CC50,"[4]; UACC-62, read-out: pLC50 (the source's name) (converted)",33.9 µM
same,TGI,"[4]; UACC-62, read-out: pTGI (converted)",0.955 µM
same,GI50,IGROV-1,5.01 µM
same,CC50,IGROV-1; [9],89.1 µM
same,TGI,IGROV-1; read-out: pTGI (converted),45.7 µM
same,GI50,[5]; OVCAR-3,8.71 µM
same,CC50,"[5]; OVCAR-3, read-out: pLC50 (the source's name) (converted)",63.1 µM
same,TGI,"[5]; OVCAR-3, read-out: pTGI (converted)",36.3 µM
same,GI50,[6]; OVCAR-4,10.7 µM
same,CC50,"[6]; OVCAR-4, read-out: pLC50 (the source's name) (converted)",77.6 µM
same,TGI,"[6]; OVCAR-4, read-out: pTGI (converted)",47.9 µM
same,GI50,[7],7.59 µM
same,CC50,[7]; [9],85.1 µM
same,TGI,[7]; read-out: pTGI (converted),46.8 µM
same,GI50,SK-OV-3,4.68 µM
same,LC50,SK-OV-3,77.6 µM
same,TGI,SK-OV-3; read-out: pTGI (converted),39.8 µM
same,GI50,786-0,0.01 µM
same,LC50 (concentration killing 50% of cells),786-0,21.4 µM
same,TGI,786-0; read-out: pTGI (converted),2.45 µM
same,GI50,A498,0.0661 µM
same,CC50,A498; [9],44.7 µM
same,TGI,A498; read-out: pTGI (converted),2.69 µM
same,GI50,ACHN,3.63 µM
same,LC50 (concentration killing 50% of cells),ACHN,61.7 µM
same,TGI,ACHN; read-out: pTGI (converted),38 µM
same,GI50,CAKI-1,0.245 µM
same,LC50,CAKI-1,79.4 µM
same,TGI,CAKI-1; read-out: pTGI (converted),17 µM
same,GI50,RXF 393,0.01 µM
same,LC50,RXF 393,8.51 µM
same,TGI,RXF 393; read-out: pTGI (converted),0.0339 µM
same,GI50,SN12C,8.51 µM
same,LC50,SN12C,75.9 µM
same,TGI,SN12C; read-out: pTGI (converted),45.7 µM
same,GI50,[8]; UO-31,0.129 µM
same,LC50,[8]; UO-31,69.2 µM
same,TGI,"[8]; UO-31, read-out: pTGI (converted)",21.4 µM
same,GI50,PC-3,1.32 µM
same,LC50,PC-3,> 100 µM
same,TGI,PC-3; read-out: pTGI (converted),43.7 µM
same,GI50,MCF7,0.537 µM
same,LC50,MCF7,55 µM
same,TGI,MCF7; read-out: pTGI (converted),12.3 µM
same,GI50,MDA-MB-231,0.891 µM
same,LC50,MDA-MB-231,45.7 µM
same,TGI,MDA-MB-231; read-out: pTGI (converted),9.77 µM
same,GI50,BT-549,0.479 µM
same,CC50,BT-549; [9],67.6 µM
same,TGI,BT-549; read-out: pTGI (converted),41.7 µM
same,GI50,T47D,8.13 µM
same,CC50,T47D; [9],> 100 µM
same,TGI,T47D; read-out: pTGI (converted),39.8 µM
same,GI50,MDA-MB-468,0.182 µM
same,LC50,MDA-MB-468,67.6 µM
same,TGI,MDA-MB-468; read-out: pTGI (converted),4.79 µM
